# This is a sample that favours compounds with a hit; in the whole collection about 2.2% have one here.
# BCLXL inh – Bcl-xL (human) inhibition. Q07817. GST-Bcl-xL / FITC-Bim BH3 peptide fluorescence polarization. inhibition, % at 10.9 µM. 320,000 compounds, 0.7% hits. AID 2129;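 active = inhibition above the mean of all tested compounds plus 3 SD, cutoff set per campaign, cut at about 30% in these data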;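 note: 0% = DMSO wells and 100% = unlabeled Bim-BH3 peptide competitor; inhibitors lower millipolarization by displacing the labeled peptide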
# IMP-1 inh – blocks Pseudomonas aeruginosa IMP-1 metallo-beta-lactamase; purified IMP-1, nitrocefin hydrolysis, epi-absorbance fluorescence; 290,000 compounds, 0.45% hits; inhibition, % at 5.6 µM;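 active = inhibition above the mean plus 3 SD of all compounds in the same screening run, cut at about 4.5% in these data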;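 note: 0% = IMP-1 with DMSO and 100% = DMSO wells lacking enzyme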
#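 Material – recombinant IMP-1 enzyme, purified · Amount – IMP-1 0.2 nM before substrate addition · Medium – HEPES buffer pH 7.1 with ZnSO4 and Brij 35 · Timing – 25 °C, 15 min preincubation, 25 min reaction · Measured by – plate fluorescence quenching by hydrolysis product, ex 480/em 530 nm · Read-out – percent enzyme inhibition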
# VIM-2 inhibitor – blocks Pseudomonas aeruginosa VIM-2 metallo-beta-lactamase. AID 1527. inhibition, % at 5.6 µM. 290,000 compounds, 0.89% hits. purified VIM-2, nitrocefin hydrolysis, epi-absorbance fluorescence;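 active = inhibition above the mean of all tested compounds plus 3 SD, cutoff set per screening run, cut at about 7.5% in these data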;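 note: red hydrolysis product quenches plate fluorescence so inhibitors raise well fluorescence; 0% = enzyme with DMSO and 100% = DMSO without enzyme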
# EBV gp42 inh – blocks Epstein-Barr virus glycoprotein 42 binding. Fluorescence polarization binding assay, mP read-out. inhibition, % (tested at 21.74 µM). AID 1085. 220,000 compounds, 0.42% hits; in the data active = inhibition above about 50%
# GLD-1 RNA inh – GLD-1-TGE RNA interaction inhibition (C. elegans). Q17339. purified GLD-1 + fluorescein TGE RNA, fluorescence polarization. inhibition, % at 5.96 µM. 320,000 compounds, 0.44% hits. AID 2280;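 active = percent inhibition above a per-plate cutoff, the plate mean of test compounds plus 3 SD, cut at about 30% in these data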;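 note: 0% = DMSO wells with GLD-1 and probe and 100% = wells lacking GLD-1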
# Target sequence (Q17339 whole entry, looked up): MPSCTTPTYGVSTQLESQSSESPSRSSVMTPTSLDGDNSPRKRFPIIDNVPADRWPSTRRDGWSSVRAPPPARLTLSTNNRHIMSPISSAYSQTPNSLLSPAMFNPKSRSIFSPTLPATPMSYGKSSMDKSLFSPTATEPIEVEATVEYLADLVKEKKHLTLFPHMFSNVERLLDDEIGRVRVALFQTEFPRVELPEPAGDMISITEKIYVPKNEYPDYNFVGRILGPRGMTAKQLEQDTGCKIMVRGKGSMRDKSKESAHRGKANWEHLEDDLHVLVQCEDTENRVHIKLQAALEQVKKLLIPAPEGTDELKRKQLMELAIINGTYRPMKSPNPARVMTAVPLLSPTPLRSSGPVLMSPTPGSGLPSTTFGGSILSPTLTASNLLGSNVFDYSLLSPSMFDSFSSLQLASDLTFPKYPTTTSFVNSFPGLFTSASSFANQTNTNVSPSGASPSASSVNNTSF
# MEX-5 binding – C. elegans MEX-5 TCR-2 RNA binding activity; Q9XUB2; MEX-5/FITC-TCR2 RNA binding, fluorescence polarization; stronger effect = lower value; activity score (negative = inhibition of binding), % at 10 µM; 300,000 compounds, 0.38% hits;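 active = inhibition past about -25% in most replicates, and total fluorescence under double the plate's negative control median, limit read from the data; inconclusive = replicates evenly split on the limit, or fluorescence at least double controls; inactive = too little inhibition in most replicates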;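 note: 0% = DMSO and -100% = 5 µM competing unlabeled TCR2 RNA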
# * hit, by the source's call; ? = inconclusive; / = no result given.
SMILES,BCLXL inh,IMP-1 inh,VIM-2 inhibitor,EBV gp42 inh,GLD-1 RNA inh,MEX-5 binding
Cc1ccccc1-n1nc2c(c1NC(=O)c1c(-c3ccccc3Cl)noc1C)CSC2,1,44*,-2,-2,-7,/
O=C(CNC(=O)c1ccccc1)NCCc1ccc(O)c(O)c1,10,-4,-3,/,3,-11
CCCCS(=O)(=O)N1CCCC(C(=O)NCC2CCCO2)C1 (stereo not drawn),2,-3,-2,/,2,-1
O=C(Cc1cccc(NC(=O)C2CCN(C(=O)c3ccccc3)CC2)c1)Nc1cccc(C(=O)N2CCCC2)c1,3,/,/,/,-7,/
Cc1nn(C)cc1-c1n[nH]c(=S)n1-c1ccc(Cl)cc1,-10,-3,9.2*,-12,2,-2
CCCC1OC23CCCCC2C(C#N)(C(=N)O3)C1(C#N)C#N (stereo not drawn),55*,-2,-1,-19,55*,0
CCN(CC)c1ccc(C=N/C(C#N)=C(\N)C#N)cc1,-4,-1,-4,32,-23,-109*
Fc1cccc(-c2nnn3c2nc(Cl)c2ccccc23)c1,/,-3,-2,5,/,-10
Cc1ccc(NS(=O)(=O)c2ccc3c(c2)CC(=O)N3)cc1F,5,/,/,/,2,/
CC(=O)C1=C(C)OC(N)=C(C#N)C1c1ccncc1 (stereo not drawn),30*,-1,-1,-2,18,-7
[O-]/C(=C(\C(=S)NCc1ccco1)[n+]1ccccc1)c1ccccc1Br,10,4.8*,0,14,-3,?
O=Cc1c(NCc2ccc(F)cc2)c2ccccc2[nH]c1=O,0,-5,0,/,-1,3
Cc1ccc(S(=O)(=O)N2CCN(C(=O)COC(=O)c3ccc(O)cc3)CC2)c(C)c1,-4,/,/,/,-4,1
CCOP(=O)(O)c1ccccc1OCCOc1ccccc1P(=O)(O)OCC,7,-2,-3,-18,2,1
Cc1[nH]c2ccccc2c1Cc1nnc(SCC(N)=O)o1,2,9.6*,0,-14,4,1
CCCCCCc1c(C)c2ccc(OCC(=O)N3CCC[C@H]3C(=O)O)c(C)c2oc1=O,6,-2,-4,/,8,0
CCCCc1cc(=O)oc2c(CN3CCCC3)c(O)ccc12,6,1,-1,/,-9,0
Cn1c2ccccc2c2nnc(SCC(N)=O)nc21,-1,-3,8.0*,/,-10,-3
CCCN(Cc1nnc(-c2cccs2)o1)C(=O)CN1C(=O)NC2(CCC(C)CC2)C1=O (stereo not drawn),-3,/,/,/,3,/
COc1ccc(OC)c(-c2cc(C(=O)N/N=C/c3ccc(F)cc3)c3ccccc3n2)c1,9,/,/,/,-2,1
O=C1N=C(N2CCCCC2)S/C1=C/C1=Cc2ccccc2OC1,5,0,1,-14,1,-43*
O=c1[nH]c(-[n+]2ccc3ccccc3c2)c(/C=N/N=C(\[O-])c2ccccc2)s1,93*,-3,1,/,137*,-8
Cc1c(OCC(=O)NCC(O)c2ccccc2)ccc2c3c(c(=O)oc12)CCCC3 (stereo not drawn),3,-3,9.3*,/,7,0
CCOC(=O)CC(=O)CSc1nc2ccc(C)cc2cc1C#N,29,-2,-1,26,83*,/
CN1CCN(C(CNC(=O)C(=O)NC2CCCCC2)c2ccc(F)cc2)CC1 (stereo not drawn),9,/,/,/,10,1
SMILES,BCLXL inh,IMP-1 inh,VIM-2 inhibitor,EBV gp42 inh,GLD-1 RNA inh,MEX-5 binding
CC(C)CNS(=O)(=O)c1cc2c3c(c1)CCC(=O)N3CCC2,12,1,-2,/,0,0
Cc1ccc(S(=O)(=O)C2(C(=O)NCCc3ccccc3)CC2)cc1,3,-3,1,/,-3,0
COc1ccc(C=Nc2cccc3c(=O)[nH][nH]c(=O)c23)c2ccccc12,7,27*,-1,-7,10,4
Cc1ccc(N2C(=O)[C@@H]3[C@H](C2=O)C2c4ccccc4C=CN2[C@@H]3C(=O)c2ccco2)cc1 (stereo partly drawn),/,3,3,54*,/,/
O=C(/C=C/c1cc(Br)ccc1F)OCC(=O)N1CCOCC1,/,/,/,/,5,/
COc1ccc(C2C=C(c3ccccc3)Nc3nc(NC(C)=O)nn32)cc1 (stereo not drawn),58*,-1,-2,58*,40*,-12
CC1(CCl)N([O-])C2=C(CCCC2)[N+]1=O (stereo not drawn),7,-5,-4,-30,3,-36*
Cc1ccc(-n2nnnc2-c2ccccc2)cc1,1,-2,-2,-4,3,-1
COc1cc(Cl)c(C)cc1NC(=O)COC(=O)C1=COCCO1,3,/,/,/,6,-2
COc1ccc(OC)c(/C=C/C(=O)OCC(=O)Nc2nnc(-c3ccccc3)o2)c1,11,/,/,/,1,/
CCN(CC)CCN(Cc1cc2cc3c(cc2[nH]c1=O)OCCO3)C(=S)NC,7,0,0,/,-4,1
O=Cc1ccc2oc3nc4n(c(=O)c3c(=O)c2c1)CCCS4,8,-4,0,85*,-1,-1
CN1CCc2cccc3c2C1Cc1ccc(O)c(O)c1-3 (stereo not drawn),33*,-2,-2,/,7,-83*
O=C(CN1C(=O)C2CC=CCC2C1=O)NCC(=O)Nc1ccc(F)c(F)c1 (stereo not drawn),6,/,/,/,6,1
CCC(C)N1C(=O)/C(=C/c2c(NCCCOC(C)C)nc3c(C)cccn3c2=O)SC1=S (stereo not drawn),-60,-1,0,130*,-85,/
Cc1cc(/C=C2\SC(=S)NC2=O)c(C)n1-c1ccc(O)cc1,-38,-1,8.1*,-103,-61,3
COc1cc(C(=S)N2CCN(C)CC2)ccc1OCC(=O)NCc1ccccc1,2,0,2,4,-3,1
Cc1c2c(n3c(nc4ccccc43)c1C#N)N(Cc1cccnc1)CC2,/,-2,9.6*,/,/,/
COc1ccc(-c2cc3ncnc(Cl)c3s2)cc1,8,1,-1,/,-14,-7
Cc1oc2cc(O)ccc2c(=O)c1-c1nncn1-c1ccccc1,113*,0,1,108*,113*,?
O=C(COC(=O)c1ccc(F)c(S(=O)(=O)N2CCOCC2)c1)NCCc1ccccc1,0,/,/,/,-2,1
CCCCn1c(=NC(=O)c2cccnc2)c(C#N)cc2c(=O)n3cccc(C)c3nc21,46*,-3,-1,35,12,-9
CC1CCCC(C)N1C(=O)COC(=O)CNC(=O)c1ccccc1F (stereo not drawn),23,/,/,/,1,/
C=CCn1c(=N)c(S(=O)(=O)c2ccc(C)c(C)c2)cc2c(=O)n3ccccc3nc21,0,-1,12*,/,-6,?
O=C(Nc1ccccc1F)c1coc(=O)c(Br)c1,4,0,-2,4,-2,-56*
Cc1ccccc1-n1c(SCC(=O)c2cc(C)n(C)c2C)nnc1-c1cccnc1,-2,-4,-6,0,5,2
CCC(C(=O)NC1CCCC1)N(C(=O)Cn1nnc(-c2ccc(C)o2)n1)c1cccc(OC)c1 (stereo not drawn),6,-5,-2,/,14,1
CC(C)(C)NC(=O)c1ccc(NC(=O)c2ccccc2-c2ccccc2C(=O)O)cc1,5,-1,-1,/,4,0

# Screens: PubChem, several laboratories
